# Test results published in ChEMBL document CHEMBL4190402, “Development of a Novel Human Parathyroid Hormone Receptor 1 (hPTHR1) Agonist (CH5447240), a Potent and Orally Available Small Molecule for Treatment of Hypoparathyroidism” (J Med Chem, 2018).
# Active and inactive are the calls of the source. The calls are words filed in the database; no cut-off is given here.
# Columns and labels:
# [1] = biological target: T1, Parathyroid hormone/parathyroid hormone-related peptide receptor (Homo sapiens) (UniProt Q03431); assay: (§1) Agonist activity at human PTHR1 expressed in HKRKB7 cells assessed as accumulation of intracellular cAMP after 20 mins by enzyme immunoassay; assay type: functional, cell-based
# T1 sequence (whole entry): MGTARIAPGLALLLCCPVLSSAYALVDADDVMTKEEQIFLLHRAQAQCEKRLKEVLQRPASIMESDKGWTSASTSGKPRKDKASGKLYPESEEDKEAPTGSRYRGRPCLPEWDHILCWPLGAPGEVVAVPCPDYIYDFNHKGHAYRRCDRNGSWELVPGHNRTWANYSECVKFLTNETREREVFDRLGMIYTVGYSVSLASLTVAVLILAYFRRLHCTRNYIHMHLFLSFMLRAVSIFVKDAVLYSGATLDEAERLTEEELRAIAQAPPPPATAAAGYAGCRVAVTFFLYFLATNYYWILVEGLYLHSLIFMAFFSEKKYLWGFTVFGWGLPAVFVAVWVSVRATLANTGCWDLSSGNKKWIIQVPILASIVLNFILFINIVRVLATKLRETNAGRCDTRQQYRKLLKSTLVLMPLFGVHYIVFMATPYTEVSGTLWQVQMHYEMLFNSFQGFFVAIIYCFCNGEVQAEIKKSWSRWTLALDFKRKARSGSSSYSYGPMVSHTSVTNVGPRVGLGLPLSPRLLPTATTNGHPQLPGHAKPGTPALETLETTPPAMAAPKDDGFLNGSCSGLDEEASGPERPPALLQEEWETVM
# In short: (§2)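 HKRK-B7 cells (LLC-PK1 stably expressing hPTHR1), 1.0 x 10^3 per well, seeded overnight, then exposed to serially diluted compound in McCoy's 5A with 2 mg/ml BSA, 1 mmol/l IBMX and 2 mmol/l HEPES for 20 min at 37°C. Cells washed, frozen, lysed in 50 mmol/l HCl, cAMP read by EIA.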
# [2] = biological target: T2, Parathyroid hormone/parathyroid hormone-related peptide receptor (Homo sapiens, UniProt Q03431); assay: as §1; assay type: functional, cell-based; in short: as §2
# T2 sequence (Q03431 whole entry): T1 sequence (whole entry)
# [3] = Solubility of the compound in FaSSIF at 1 mM by HPLC-UV analysis; assay type: physicochemical; conditions: for solubility at 1000 µM: FaSSIF
# In short: (§3)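 A 1 mM DMSO stock (50 µL) was freeze-dried, then the residue taken up in 50 mM PBS pH 6.5 or FaSSIF pH 6.5. Sonicated 10 min, shaken 2 h, centrifuged, filtered. Filtrate concentration determined by HPLC-UV against each compound's calibration curve.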
# [4] = Solubility of the compound in PBS at pH 6.5 at 1 mM by HPLC-UV analysis; assay type: physicochemical; conditions: for solubility at 1000 µM: PBS, pH 6.5; for solubility: buffer, pH 6.5, 1000 µM, BLD = below limit of detection; in short: as §3
# [5] = Intrinsic clearance in human liver microsomes assessed per mg protein at 1 uM after 30 mins in presence of NADPH by LC-MS/MS analysis; assay type: ADME, microsome; conditions: read-out: CLH
# LLC-PK1 = assay: Induction of cAMP production in porcine LLC-PK1 cells after 20 mins by enzyme immunoassay; assay type: functional, cell-based; conditions: Sus scrofa
# In short: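 Counter-screen on parent LLC-PK1 cells lacking hPTHR1. Conditions match the HKRK-B7 assay: 20 min at 37°C in IBMX-containing assay medium, then cAMP read by EIA.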
# [6] = Intrinsic clearance in human liver microsomes assessed per mg protein at 1 uM after 30 mins in absence of NADPH by LC-MS/MS analysis; assay type: ADME, microsome; conditions: liver microsomes, read-out: CLH
# [7] = biological target: T1, Parathyroid hormone/parathyroid hormone-related peptide receptor (Homo sapiens); assay: Agonist activity at human PTHR1 expressed in HKRKB7 cells assessed as accumulation of intracellular cAMP at 1 mM after 20 mins by enzyme immunoassay relative to human PTH (1 to 34 residues); assay type: functional, cell-based; in short: as §2
# Rattus norvegicus [8] = assay: In vivo agonist activity at PTHR1 in Crl:CD(SD) rat TPTX model assessed as increase in serum calcium levels at 9 nmol/kg, sc administered as single dose measured after 24 hrs by o-cresolphthalein complexone method; assay type: functional, organism-based
# In short: (§4)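 Female 6-week-old Crl:CD(SD) rats after surgical TPTX; those with serum Ca <8.0 mg/dl at day 5 were used, and treatment began day 6. Single sc dose of hPTH(1-34) at 9 nmol/kg, or phosphate-citrate buffer pH 6.0 vehicle, n=5 per group. Jugular blood taken under isoflurane before dosing and at 0.5–24 h. Serum Ca measured by o-CPC, Pi by xanthine oxidase. Mean ± SEM.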
# Rattus norvegicus [9] = assay: In vivo agonist activity at PTHR1 in Crl:CD(SD) rat TPTX model assessed as decrease in serum phosphorus levels 9 nmol/kg, sc administered as single dose measured after 24 hrs by xanthine oxidase method; assay type: functional, organism-based; in short: as §4
SMILES,EC20 [1] [µM],EC50 [2] [µM],microsomal CLint at 1 µM [5] [µL/min/mg],Activity [7] [%],Activity (LLC-PK1),other results
Cc1ccccc1CCS(=O)(=O)N1CCC2(CC1)N=C(C1CCCCC1)NC2=O,30,> 1000,100,,inactive,solubility at 1000 µM [3]: 15 µg/mL; solubility at 1000 µM [4]: 11 µg/mL
Cc1cc(N2CCNC2=O)cc(C)c1CCS(=O)(=O)N1CCC2(CC1)N=C(C1CCCCC1)NC2=O,240,> 1000,62,,inactive,"solubility ([3]; simulated gi fluid, 1000 µM, BLD = below limit of detection): Bld; solubility [4]: Bld; microsomal CLint at 1 µM [6]: 3.4 µL/min/mg"
O=C1NC(C2CCCCC2)=NC12CCN(S(=O)(=O)CCc1ccncc1)CC2,> 1000,,,,inactive,
O=C1NC(C2CCCCC2)=NC12CCN(S(=O)(=O)CCc1ccccc1)CC2,240,,,,inactive,
CC[C@H](C)[C@H](NC(=O)[C@H](CCC(=O)O)NC(=O)[C@H](CO)NC(=O)[C@@H](NC(=O)[C@@H](N)CO)C(C)C)C(=O)N[C@@H](CCC(N)=O)C(=O)N[C@@H](CC(C)C)C(=O)N[C@@H](CCSC)C(=O)N[C@@H](Cc1cnc[nH]1)C(=O)N[C@@H](CC(N)=O)C(=O)N[C@@H](CC(C)C)C(=O)NCC(=O)N[C@@H](CCCCN)C(=O)N[C@@H](Cc1cnc[nH]1)C(=O)N[C@@H](CC(C)C)C(=O)N[C@@H](CC(N)=O)C(=O)N[C@@H](CO)C(=O)N[C@@H](CCSC)C(=O)N[C@@H](CCC(=O)O)C(=O)N[C@@H](CCCNC(=N)N)C(=O)N[C@H](C(=O)N[C@@H](CCC(=O)O)C(=O)N[C@@H](Cc1c[nH]c2ccccc12)C(=O)N[C@@H](CC(C)C)C(=O)N[C@@H](CCCNC(=N)N)C(=O)N[C@@H](CCCCN)C(=O)N[C@@H](CCCCN)C(=O)N[C@@H](CC(C)C)C(=O)N[C@@H](CCC(N)=O)C(=O)N[C@@H](CC(=O)O)C(=O)N[C@H](C(=O)N[C@@H](Cc1cnc[nH]1)C(=O)N[C@@H](CC(N)=O)C(=O)N[C@@H](Cc1ccccc1)C(=O)O)C(C)C)C(C)C,,,,,,Activity (Rattus norvegicus [8]): Active; Activity (Rattus norvegicus [9]): Active
Cc1cc(N(C)C(N)=O)cc(C)c1CCS(=O)(=O)N1CCC2(CC1)N=C(C1CCCCC1)NC2=O,8.1,67,23,,inactive,solubility at 1000 µM [3]: 450 µg/mL; solubility at 1000 µM [4]: 290 µg/mL
O=C1NC(C2CCCCC2)=NC12CCN(S(=O)(=O)Cc1ccccc1)CC2,> 1000,,,,inactive,
O=C1NC(C2CCCCC2)=NC12CCN(S(=O)(=O)c1cccc3ccccc13)CC2,220,,,,inactive,
CC(=O)Nc1ccc(CCS(=O)(=O)N2CCC3(CC2)N=C(C2CCCCC2)NC3=O)c(C)c1,11,50,46,,inactive,solubility at 1000 µM [3]: 400 µg/mL; solubility at 1000 µM [4]: 280 µg/mL; microsomal CLint at 1 µM [6]: 33 µL/min/mg
O=C1NC(C2CCCCC2)=NC12CCN(S(=O)(=O)CCc1cccc3ccccc13)CC2,15,,300,,inactive,solubility at 1000 µM [3]: 3.1 µg/mL; solubility [4]: Bld
C[C@H]1CC[C@H](C2=NC3(CCN(S(=O)(=O)c4cccc(Cl)c4)CC3)C(=O)N2)CC1,,,,35,inactive,
CC(=O)Nc1cc(C)c(CCS(=O)(=O)N2CCC3(CC2)N=C(C2CCCCC2)NC3=O)c(C)c1,6.4,26,39,,inactive,solubility at 1000 µM [3]: 38 µg/mL; solubility at 1000 µM [4]: 8 µg/mL; microsomal CLint at 1 µM [6]: 18 µL/min/mg
O=C1NC(C2CCCCC2)=NC12CCN(S(=O)(=O)c1cccc(Cl)c1)CC2,140,,,45,inactive,

# Continued, in another order:
EC20 [1] [µM],EC50 [2] [µM],microsomal CLint at 1 µM [5] [µL/min/mg],Activity [7] [%],SMILES,Activity (LLC-PK1),other results
,,,1.3,O=C(O)c1ccc(C2=NC3(CCN(S(=O)(=O)c4cccc(Cl)c4)CC3)C(=O)N2)cc1,inactive,
530,> 1000,,23,O=C1NC(c2ccc(Cl)cc2Cl)=NC12CCN(S(=O)(=O)c1cccc(Cl)c1)CC2,inactive,
,,,1.9,O=C1NC(c2ccccc2)=NC12CCN(S(=O)(=O)c1cccc(Cl)c1)CC2,inactive,
,,,1,O=C1NC(c2ccncc2)=NC12CCN(S(=O)(=O)c1cccc(Cl)c1)CC2,inactive,
150,,,,O=C1NC(c2ccc(Cl)cc2Cl)=NC12CCN(S(=O)(=O)CCc1cccc3ccccc13)CC2,inactive,
,,,18,O=C1NC(c2ccccc2Cl)=NC12CCN(S(=O)(=O)c1cccc(Cl)c1)CC2,inactive,
,,,22,O=C1NC(c2ccc(Cl)cc2)=NC12CCN(S(=O)(=O)c1cccc(Cl)c1)CC2,inactive,
